Assay results published in PMC3178889 (Nature neuroscience, 2011).
Entries after “also recorded” stand apart in the source; their conditions may differ. No end group written: not given here. *: point of attachment. Myristoyl = CCCCCCCCCCCCCC(=O)*; Lauroyl = CCCCCCCCCCCC(=O)*

Assays:
Tα = test: GST-UNC119B pulldown from bovine retina lysate; type: binding; details: unpublished results of the authors
transducin = details: absence of rhodopsin; cited from earlier work
[1] = test system: GTPase activity of Tα (purified Tαβγ); test: GTPase activity of purified Tαβγ in the presence of depleted ROS membranes; type: biochemical
Procedure, shortened: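 Purified native transducin (Tαβγ) reconstituted with depleted rod outer segment membranes, which carry rhodopsin and a trace of residual transducin. […] Components (transducin, UNC119, depleted membranes) checked by SDS-PAGE.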

GST-UNC119 = GST-UNC119 pulldown of proteins from retina lysates or HEK cells; type: binding, bovine
human UNC119 = human UNC119 (Homo sapiens, UniProt Q13432); test: Isothermal titration calorimetry; type: binding; details: ITC; for binding relative to the lauroyl Tα peptide: compared with lauroyl-GAGASAEEKH
rod photoreceptors = details: passive diffusion after light activation; cited from earlier work
binding of Tα to UNC119 = test system: binding of Tα to UNC119; set-up: species or system bovine; details: GST-UNC119 pulldown from retina lysate in the presence of peptide; immunoblot

In the case of “UNC119B: isoform encoded by UNC119B gene, 61% similar and 52% identical to UNC119”, the “pulldown of Tα by GST-UNC119B” value (Tα) is reported as “pulls down Tα from bovine retina lysate”.

In the case of “transducin: purified native heterotrimeric transducin”, the “GTP/GDP exchange rate constant” value (transducin) is given as 10^−4 /sec, the “Kcat of GTPase” value ([1]; depleted ROS membranes reconstituted with transducin) is given as 1.5 moles GTPhydrolyzed/mol transducin/min and the “GTPase activity rate of the reconstituted system” value ([1]; purified Tαβγ in the presence of ROS membranes, Fig. 5C red line) is given as 1.5 mole GTP/min.

With “Tα(G2A): Tα with G2 replaced with alanine, a mutation preventing Tα acylation” the “interaction with GST-UNC119 in pulldown of protein expressed in HEK cells” value (GST-UNC119; bovine Tα or Tα(G2A) expressed in HEK cells, anti-Tα blot) was “does not interact; also recorded: did not interact”.

With Lauroyl-GSCQSNENSE the “binding relative to the lauroyl Tα peptide” value (human UNC119; listed as Lauroyl-ODR-3) was “more than one order of magnitude weaker” and the “binding relative to the lauroyl Tα peptide” value (human UNC119; listed as ODR-3 N-terminal peptide) was “lower affinity interaction”.

In the case of Tβγ: transducin βγ subunits, the “t1/2 of light-induced translocation to the inner segment” value (rod photoreceptors) is listed as “approximately 12 min”.

For Myristoyl-GAGASAEEKH, the “interaction with recombinant human UNC119” value (human UNC119) was “tight binding” and the “number of binding sites” value (human UNC119; one-site model) was “single site”.

In the case of GAGASAEEKH, the “competition for binding of Tα to UNC119” value (binding of Tα to UNC119) is reported as “did not”.

With Lauroyl-GAGASAEEKH the “competition for binding of Tα to UNC119” value (binding of Tα to UNC119) was “competes for binding”.

In the case of “Tα: rod photoreceptor transducin α-subunit”, the “t1/2 of light-induced translocation to the inner segment” value (rod photoreceptors) is listed as 3 to 5 min and the “interaction with GST-UNC119 in pulldown from retina lysate” value (GST-UNC119; bovine or mouse retina lysate, Coomassie/LC-MS/MS or immunoblot) is listed as “UNC119 interacts with Tα; also recorded: is pulled down”.
